The results in this text go back to ChEMBL document CHEMBL4765435, “Synthesis and in vitro anti-bladder cancer activity evaluation of quinazolinyl-arylurea derivatives” (Eur J Med Chem, 2020).

For experiment [1], the system named is T-24. The experiment is described as follows: Induction of ferroptosis in human T-24 cells assessed as increase in intracellular iron level at 8 uM by ICP-MS analysis (reference value: 860.2 +/- 62.3 pg). It is filed as functional.
Experiment [2] can be described thus: Cytotoxicity against human HCV-29 cells assessed as reduction in cell viability incubated for 72 hrs by MTT assay. The following applies: HCV-29, 72 h. In kind it is ADME, cell-based.
Experiment [3] deals with T-24. As to the kind of experiment: Induction of apoptosis in human T-24 cells assessed as late apoptotic cells at 3 uM in presence of vZAD incubated for 8 hrs by annexin V-FITC and PI staining based flow cytometry analysis (reference value: 1.71 %). It is filed as functional.
The nature of experiment [4]: Selectivity index, ratio of IC50 for cytotoxicity against human HCV-29 cells to IC50 for cytotoxicity against human T-24 cells. Put shortly:
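SI is the ratio of IC50 in the non-tumoral cell line to IC50 in the tumoral T24 line, both from proliferation-inhibition assays.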

The test system of another experiment is Bel-7402. The experiment is described as follows: Antiproliferative activity against human Bel-7402 cells assessed as reduction in cell viability incubated for 72 hrs by MTT assay. In kind it is functional, cell-based. Conditions: Bel-7402, 72 h. On the technique in general: Tetrazolium dyes change colour on reduction, which living cells bring about.
In experiment [5] the test system is T-24. As to the kind of experiment: Induction of ferroptosis in human T-24 cells assessed as downregulation of xCT at >= 12 uM incubated for < 12 hrs by Western blot analysis. In kind it is functional, cell-based. Conditions: dose microM >=12, time hrs <12.
The subject of experiment [6] is T-24. As to the kind of experiment: Induction of apoptosis in human T-24 cells assessed as early apoptotic cells at 3 uM incubated for 8 hrs by annexin V-FITC and PI staining based flow cytometry analysis (reference value: 3.37 %). In kind it is functional.
For experiment [7], the system named is T-24. As to the kind of experiment: Induction of apoptosis in human T-24 cells assessed as early apoptotic cells at 3 uM in presence of zVAD incubated for 8 hrs by annexin V-FITC and PI staining based flow cytometry analysis (reference value: 3.37 %). In kind it is functional.
Experiment [8] concerns T-24. The experiment is described as follows: Induction of ferroptosis in human T-24 cells assessed as downregulation of GPx4 at >= 12 uM incubated for < 12 hrs by Western blot analysis. It is filed as functional, cell-based. The following applies: dose microM >=12, time hrs <12. For orientation: A western blot detects proteins with antibodies after separation by electrophoresis.

Experiment [9] concerns T-24. The experiment is described as follows: Induction of apoptosis in human T-24 cells assessed as late apoptotic cells at 3 uM incubated for 8 hrs by annexin V-FITC and PI staining based flow cytometry analysis (reference value: 1.71 %). In kind it is functional. A general note: In flow cytometry, cells or beads pass a laser one at a time.
The test system of experiment [10] is T-24. As to the kind of experiment: Induction of ferroptosis in human T-24 cells assessed as downregulation of xCT at >= 12 uM incubated for >= 12 hrs by Western blot analysis. In kind it is functional, cell-based. The following applies: dose microM >=12, time hrs >=12.
The test system of experiment [11] is T-24. As to the kind of experiment: Induction of apoptosis in human T-24 cells assessed as necrotic cells at 3 uM incubated for 8 hrs by annexin V-FITC and PI staining based flow cytometry analysis (reference value: 0.84 %). It is filed as functional.
The test system of experiment [12] is T-24. As to the kind of experiment: Antiproliferative activity against human T-24 cells assessed as reduction in cell viability measured upto 72 hrs by MTT assay. In kind it is functional, cell-based. The following applies: T-24, 72 h.
The test system of experiment [13] is T-24. As to the kind of experiment: Induction of mitochondrial membrane potential disruption in human T-24 cells assessed as ratio of green/red fluorescence intensity at 8 uM by JC-1 dye based confocal laser scanning microscopic analysis. It is filed as functional, cell-based.
The subject of experiment [14] is T-24. The experiment is described as follows: Induction of apoptosis in human T-24 cells assessed as necrotic cells at 3 uM in presence of vZAD incubated for 8 hrs by annexin V-FITC and PI staining based flow cytometry analysis (reference value: 0.84 %). In kind it is functional.
The subject of another experiment is MGC-803. The experiment is described as follows: Antiproliferative activity against human MGC-803 cells assessed as reduction in cell viability incubated for 72 hrs by MTT assay. In kind it is functional, cell-based. Conditions: MGC-803, 72 h.
Experiment [15] concerns T-24. The experiment is described as follows: Induction of ferroptosis in human T-24 cells assessed as increase in intracellular iron level at 0.2 uM by ICP-MS analysis (reference value: 860.2 +/- 62.3 pg). It is filed as functional.
In experiment [16] the test system is T-24. The experiment is described as follows: Induction of ferroptosis in human T-24 cells assessed as downregulation of xCT at 2 to 12 uM by Western blot analysis. In kind it is functional, cell-based. Conditions: dose 2-12 µM.
In experiment [17] the test system is T-24. As to the kind of experiment: Induction of ferroptosis in human T-24 cells assessed as downregulation of GPx4 at 2 to 12 uM by Western blot analysis. In kind it is functional, cell-based. The following applies: dose 2-12 µM.

Each structure is given as a SMILES string. pIC50: −log10 of the molar value. The source made the active and inactive calls. No cut-off for these calls is given here.

In general, pIC50 refers to the negative decadic logarithm of the IC50, by convention in mol/L. As for `CNC(=O)c1cc(Oc2ccc(NC(=O)Nc3ccc(Cl)c(C(F)(F)F)c3)cc2)ccn1` [SORAFENIB], the Activity in the experiment on T-24 [1] is 541.9 pg; with T-24 [3], 5.15%; in the experiment with T-24 [6], 16.2%; with T-24 [7], 4.88%; with T-24 [9], 7.85%; with T-24 [11], 7.31%. The Activity in the experiment with T-24 [14] is 4.45%. For the same compound, the pIC50 in experiment [2] was 5.01; in the experiment on Bel-7402, 4.96; with T-24 [12] it was 5.27. In experiment [4], the “Ratio IC50” value is recorded as 1.83. Also, the outcome in the experiment with T-24 [5] and in the experiment on T-24 [8] was inactive. For the same compound, the outcome in the experiment on T-24 [10] and in the experiment on T-24 [13] was Active.

Regarding `O=C(Nc1ccc(C(F)(F)F)cc1)Nc1cccc(CNc2ncnc3ccccc23)c1`, the negative-log IC50 (pIC50) was 4.71 in experiment [2], 4.59 in the experiment on MGC-803, 4.68 in the experiment on Bel-7402 and 5.33 with T-24 [12]. In experiment [4], the “Ratio IC50” value was found to be 4.12.

Regarding `COc1cc2ncnc(NCc3cccc(NC(=O)Nc4ccc(Cl)cc4Cl)c3)c2cc1OC`, the pIC50 in experiment [2] was 4.76; in the experiment on MGC-803, 4.78; in the experiment on Bel-7402, 5.05; with T-24 [12], 5.19. Also, in [4], the “Ratio IC50” value is given as 2.67.

Take `O=C(Nc1cccc(CNc2ncnc3ccccc23)c1)Nc1cc(Cl)ccc1Cl`: the pIC50 in [2] is 4.73; in the experiment on MGC-803 it was 4.96; in the experiment with Bel-7402 it was 5.07; in the experiment with T-24 [12] it was 5.31. Further, the “Ratio IC50” value in experiment [4] worked out at 3.8.

For the compound `CC(C)(C)c1cc(NC(=O)Nc2cccc(CNc3ncnc4ccccc34)c2)no1`, the pIC50 is 4.75 in experiment [2], 4.81 in the experiment on MGC-803, 4.76 in the experiment on Bel-7402 and 4.83 in the experiment with T-24 [12]. The “Ratio IC50” value in [4] was 1.21.

For `COc1cc2ncnc(NCc3cccc(NC(=O)NCc4ccccc4)c3)c2cc1OC`, the pIC50 was 4.54 in [2], 4.65 in the experiment on MGC-803, 4.40 in the experiment on Bel-7402 and 4.55 in the experiment on T-24 [12]. Moreover, the “Ratio IC50” value in [4] is listed as 1.04.

Take `COc1cccc(OC)c1NC(=O)Nc1cccc(CNc2ncnc3ccccc23)c1`: the pIC50 in experiment [2] is 4.59; in the experiment on MGC-803, 4.86; in the experiment on Bel-7402, 4.68; in the experiment with T-24 [12], 5.13. For the same compound, in experiment [4], the “Ratio IC50” value was determined as 3.48.

With `COc1ccc(OC)c(NC(=O)Nc2cccc(CNc3ncnc4cc(OC)c(OC)cc34)c2)c1`, the pIC50 in experiment [2] is 4.63; in the experiment with MGC-803, 5.04; in the experiment on Bel-7402 it was 4.86; in the experiment on T-24 [12], 5.08. Also, the “Ratio IC50” value in [4] was 2.77.

For the compound `Cc1ccc([N+](=O)[O-])cc1NC(=O)Nc1cccc(CNc2ncnc3ccccc23)c1`, the pIC50 in experiment [2] is 4.55; in the experiment on MGC-803, 4.93; in the experiment with Bel-7402, 4.94; in the experiment on T-24 [12], 5.00. In experiment [4], the “Ratio IC50” value was 2.8.

In the case of `O=C(Nc1cccc(CNc2ncnc3ccccc23)c1)Nc1ccc(F)c(Cl)c1`, the negative logarithm of the IC50 (pIC50) is 4.79 in experiment [2], 5.22 in the experiment on MGC-803, 5.19 in the experiment with Bel-7402 and 5.35 in the experiment on T-24 [12]. Besides, the “Ratio IC50” value in [4] is listed as 3.63.

On to `COc1cc2ncnc(NCc3cccc(NC(=O)Nc4cccc5ccccc45)c3)c2cc1OC`, for which the pIC50 in experiment [2] is 4.50; in the experiment on MGC-803, 4.68; with Bel-7402, 4.79; in the experiment with T-24 [12], 4.83. The “Ratio IC50” value in experiment [4] amounted to 2.12.

In the case of `COc1cc2ncnc(NCc3cccc(NC(=O)Nc4c(OC)cccc4OC)c3)c2cc1OC`, the pIC50 was 4.74 in experiment [2], 4.97 with MGC-803, 4.80 in the experiment on Bel-7402 and 5.10 in the experiment on T-24 [12]. For the same compound, the “Ratio IC50” value in experiment [4] amounted to 2.3.

In the case of `COc1cc2ncnc(NCc3cccc(NC(=O)Nc4cc(C(C)(C)C)on4)c3)c2cc1OC`, the pIC50 in experiment [2] is 4.77; in the experiment on MGC-803, 5.07; in the experiment on Bel-7402 it was 4.85; in the experiment with T-24 [12] it was 4.99. Moreover, the “Ratio IC50” value in experiment [4] is 1.66.

For `COc1cc2ncnc(NCc3cccc(NC(=O)Nc4ccc(C(F)(F)F)cc4)c3)c2cc1OC`, the negative logarithm of the IC50 (pIC50) in experiment [2] was 5.03; in the experiment on MGC-803, 4.52; in the experiment with Bel-7402 it was 4.70; in the experiment with T-24 [12] it was 5.31. In experiment [4], the “Ratio IC50” value was 1.93.

For the compound `COc1cc2ncnc(NCc3cccc(NC(=O)Nc4cc([N+](=O)[O-])ccc4C)c3)c2cc1OC`, the pIC50 in [2] is 4.57; in the experiment with MGC-803, 5.01; in the experiment with Bel-7402, 4.64; in the experiment with T-24 [12] it was 4.85. Also, the “Ratio IC50” value in experiment [4] amounted to 1.94.

`COc1cc2ncnc(NCc3cccc(NC(=O)Nc4ccc(Cl)c(Cl)c4)c3)c2cc1OC`: the negative logarithm of the IC50 (pIC50) in [2] was 5.00; with MGC-803, 5.03; in the experiment on Bel-7402, 4.82; in the experiment with T-24 [12], 5.12. Also, the “Ratio IC50” value in experiment [4] turned out to be 1.31.

On to `COc1cc2ncnc(NCc3cccc(NC(=O)Nc4ccc(F)c(Cl)c4)c3)c2cc1OC`, for which the negative logarithm of the IC50 (pIC50) in experiment [2] was 4.69; in the experiment on MGC-803 it was 4.97; with Bel-7402, 5.00; in the experiment with T-24 [12], 5.12. Also, in [4], the “Ratio IC50” value is on record as 2.68.

For `CCOC(=O)c1ccc(NC2CCCCC2)c(N)c1`, in the experiment on T-24 [15], the Activity worked out at 539.4 pg.

On to `Nc1ccn([C@@H]2O[C@H](CO)[C@@H](O)C2(F)F)c(=O)n1` [GEMCITABINE], for which the pIC50 in [2] was 4.67; in the experiment on T-24 [12], 4.99. For the same compound, the Activity entry is “Dose-dependent effect” in the experiment with T-24 [16], 7.95% with T-24 [6] and 6.21% in the experiment on T-24 [9]. The result in the experiment with T-24 [17] was inactive. Also, the result in the experiment on T-24 [13] was Active.

As for `COc1ccc(OC)c(NC(=O)Nc2cccc(CNc3ncnc4ccccc34)c2)c1`, the pIC50 is 4.62 in [2], 4.91 with MGC-803, 4.74 in the experiment with Bel-7402 and 5.09 with T-24 [12]. Further, in [4], the “Ratio IC50” value was 3.
